Laboratory results as given in ChEMBL document CHEMBL1275258, “Correlation between azole susceptibilities, genotypes, and ERG11 mutations in Candida albicans isolates associated with vulvovaginal candidiasis in China” (2010).
Values after ≈ are worked out from the molar mass of the structure shown.

Assays:
Assay type in all cases: functional
Candida albicans [1] = assay: Antifungal activity against Candida albicans isolate O with CAI genotype by broth microdilution method
How it was run: (§1)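 CLSI (formerly NCCLS) M27-A2 broth microdilution with fluconazole and itraconazole against clinical C. albicans isolates grouped by source (oral or vaginal) and CAI genotype. Trays incubated at 35°C for 24 h. MIC read as the lowest drug concentration giving a prominent drop in turbidity (50% growth inhibition) versus the drug-free control well. C. albicans ATCC 90028 and C. parapsilosis ATCC 22019 used as quality controls. Group values reported as geometric mean MIC50.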

Candida albicans [2] = assay: Antifungal activity against Candida albicans isolate V1 with CAI genotype by broth microdilution method; how it was run: as §1
Candida albicans [3] = assay: Antifungal activity against Candida albicans isolate V2 with CAI genotype by broth microdilution method; how it was run: as §1
Candida albicans [4] = assay: Antifungal activity against Candida albicans isolate V3 with CAI genotype by broth microdilution method; how it was run: as §1
Candida albicans [5] = assay: Antifungal activity against Candida albicans isolate V4 with CAI genotype by broth microdilution method; how it was run: as §1
Candida albicans [6] = assay: Antifungal activity against Candida albicans isolate V5 with CAI genotype by broth microdilution method; how it was run: as §1

Row | Compound | MIC50 (Candida albicans [1]) [µg/mL] | MIC50 (Candida albicans [2]) [µg/mL] | MIC50 (Candida albicans [3]) [µg/mL] | MIC50 (Candida albicans [4]) [µg/mL] | MIC50 (Candida albicans [5]) [µg/mL] | MIC50 (Candida albicans [6]) [µg/mL]
1 | OC(Cn1cncn1)(Cn1cncn1)c1ccc(F)cc1F [FLUCONAZOLE] | 0.356 (≈ 1.16 µM) | 0.375 (≈ 1.22 µM) | 0.218 (≈ 0.712 µM) | 0.735 (≈ 2.4 µM) | 2.04 (≈ 6.67 µM) | 3.36 (≈ 11 µM)
2 | CCC(C)n1ncn(-c2ccc(N3CCN(c4ccc(OCC5COC(Cn6cncn6)(c6ccc(Cl)cc6Cl)O5)cc4)CC3)cc2)c1=O (configuration not stated) [ITRACONAZOLE] | 0.074 (≈ 0.105 µM) | 0.111 (≈ 0.157 µM) | 0.058 (≈ 0.0822 µM) | 0.107 (≈ 0.152 µM) | 0.255 (≈ 0.361 µM) | 0.297 (≈ 0.421 µM)
